Hep lipid drop = hepatic lipid droplet formation modulation; AML12 mouse hepatocytes, oleate lipid droplets, BODIPY imaging; 240,000 tested, 0.4% active; inhibition, % at 6.5 µM;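 active means lipid droplet intensity inhibited by at least 50%, with more than 500 cells counted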
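Material – AML12 mouse liver cells · Also added – oleate loading, 100 µM · Compound dosing – 6.5 µM single-point dosing · Times – overnight treatment with compound plus oleate · Measured by – fluorescence imaging, 20x objective, two fields per well · Read-out – percent inhibition of filter-corrected integrated lipid droplet intensity per well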
XBP1 UPR activ = adaptive UPR (XBP1) activation; CHO-XBP1 luciferase reporter, IRE1-XBP1 UPR activation, luminescence; percent of tunicamycin response, DMSO as zero; activation, % at 20 µM; 330,000 tested, 0.33% active; AID 463104;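 active means versus positive control, 20 µM dose yields 30% or more activation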
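Assay system: CHO-XBP1 luciferase reporter cells; Schedule: 6 h treatment, 37 °C; Detection: glow luminescence from Steady-Glo reagent; Benchmarks: high control tunicamycin 10 µg/mL final, low control DMSO vehicle only.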
ANO1 block = blocks the mouse calcium-activated chloride channel TMEM16A; Q8BHY3; HEK293 TMEM16A/YFP iodide influx fluorescence, ionomycin; normalized B-score (activity score, 25-100; higher = stronger inhibition) at 10 µM; 310,000 tested, 1.2% active; AID 588511;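 active means ratio plate-corrected score three or more library SD toward inhibition, starting fluorescence score within five deviations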;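 further: score derived from kinetic fluorescence span divided by baseline fluorescence per well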
Target sequence (Q8BHY3 whole entry, looked up): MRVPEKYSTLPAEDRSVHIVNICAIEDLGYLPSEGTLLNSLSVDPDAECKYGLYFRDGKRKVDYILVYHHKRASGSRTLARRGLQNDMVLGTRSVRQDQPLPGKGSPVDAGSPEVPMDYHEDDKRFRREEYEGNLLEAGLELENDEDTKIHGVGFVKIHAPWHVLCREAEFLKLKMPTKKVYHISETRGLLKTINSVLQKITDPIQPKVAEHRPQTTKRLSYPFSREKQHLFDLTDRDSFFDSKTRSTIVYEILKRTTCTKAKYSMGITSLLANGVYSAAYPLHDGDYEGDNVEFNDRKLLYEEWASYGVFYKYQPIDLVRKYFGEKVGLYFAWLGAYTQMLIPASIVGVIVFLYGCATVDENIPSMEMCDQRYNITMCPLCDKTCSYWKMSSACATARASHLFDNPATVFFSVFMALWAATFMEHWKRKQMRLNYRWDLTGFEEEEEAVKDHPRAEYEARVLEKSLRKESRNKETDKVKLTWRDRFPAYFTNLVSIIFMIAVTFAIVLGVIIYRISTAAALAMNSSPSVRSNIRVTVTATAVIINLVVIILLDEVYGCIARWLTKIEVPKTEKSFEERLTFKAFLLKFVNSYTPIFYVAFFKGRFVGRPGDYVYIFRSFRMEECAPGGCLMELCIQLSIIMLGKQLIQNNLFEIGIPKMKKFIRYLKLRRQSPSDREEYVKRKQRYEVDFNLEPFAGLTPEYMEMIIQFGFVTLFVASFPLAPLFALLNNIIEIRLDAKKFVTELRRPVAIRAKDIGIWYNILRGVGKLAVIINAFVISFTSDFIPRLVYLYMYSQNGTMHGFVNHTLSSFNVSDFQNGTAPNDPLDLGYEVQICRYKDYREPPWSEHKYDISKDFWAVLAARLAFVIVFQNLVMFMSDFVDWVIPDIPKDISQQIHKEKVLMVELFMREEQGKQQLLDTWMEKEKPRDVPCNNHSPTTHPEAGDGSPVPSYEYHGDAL
TMEM16A act = mouse TMEM16A channel activation, primary screen | Q8BHY3 | 340,000 tested, 0.3% active | B-score at 10 µM | AID 623877 | HEK293 TMEM16A/YFP-H148Q/I152L, iodide quench fluorescence; stronger effect = lower value;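 active means fluorescence-ratio B-score plate-corrected deviation score at least 3 library SD below zero, with starting fluorescence score within 5 deviations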;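 further: channel opened by trigger with iodide after compound preincubation; score built on the fluorescence ratio of max minus min over baseline; more negative score means more quench and so TMEM16A activation or potentiation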
CHOP inh = CHOP inhibition in unfolded protein response; CHO-K1 CHOP-promoter luciferase, tunicamycin-induced, 15-18 h; inhibition, % at 10 µM; 220,000 tested, 3.8% active; AID 2732;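 active means compounds that reduced the stress-induced luciferase reporter signal by more than about 70% of percent inhibition, limit read from the data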
CHOP UPR activ = activators of apoptotic arm of unfolded protein response (CHOP) | CHO-CHOP luciferase reporter, UPR activation, luminescence; percent of tunicamycin response over DMSO baseline | activation, % at 10 µM | 330,000 tested, 0.34% active | AID 449763;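 active means at 10 µM dose, activation of 40% or more, normalized to positive control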
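System: CHO CHOP reporter cells. Amount: 500 cells per well. Buffer or medium: F12 medium, 10% FBS. Compound dosing: one dose, 10 µM in 0.5% DMSO. Incubation: 6 h compound exposure at 37 °C after overnight seeding. Technique: Steady-Glo luciferase luminescence. Benchmarks: tunicamycin and DMSO controls.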
Of the large screens only hits and unclear results are named; the others gave an inactive call. Most compounds without a hit are left out; they make up all but 4.2% or so of the library.

C=CCn1c(SCC(=O)NC(=O)NCc2ccco2)nc2sc(CC)cc2c1=O	CHOP inh 83 (no result: Hep lipid drop)
O=C(Nc1cccc(O)c1)c1cc2nc(-c3ccccc3)cc(-c3ccccc3)n2n1	CHOP inh 84.3
CN1C(=O)N(C)C2(c3ccccc3)Nn3c(s/c(=C/c4ccco4)c3=O)=NC12c1ccccc1 (centres undefined)	none
CCCOc1ncnc2c1[nH]c1ccccc12	CHOP inh 71.8 (no result: Hep lipid drop)
Cc1ccc2nc(-c3ccccn3)c(Nc3ccccc3C)n2c1	CHOP inh 76.7
CC(=O)n1cc(N(C(=O)CCl)c2ccc([N+](=O)[O-])cc2)c2ccccc21	CHOP inh 106
CCOc1ccc2c(=O)c(Oc3ccccc3)c(C)oc2c1	CHOP inh 76 (no result: Hep lipid drop)
CC(C)OCC1Cn2c(nc3c2c(=O)n(C)c(=O)n3C)O1 (centres undefined)	none
CCN(CC)S(=O)(=O)c1cc(NC(=O)c2ccc(-n3cncn3)c([N+](=O)[O-])c2)ccc1C	ANO1 block 100 (no result: CHOP inh)
c1ccc(-c2nc3nonc3nc2-c2ccccc2)cc1	CHOP inh 85 (no result: Hep lipid drop)
Cc1nn(Cc2ccccc2)c(Cl)c1C(=O)OCC(=O)NC(=O)NC12CC3CC(CC(C3)C1)C2	none
CC(C)OC(=O)c1cc2c(ccn2-c2ccc(F)cc2)n1CC(=O)N1CCN(C(=O)c2ccco2)CC1	none
CC1CC(C)CN(CCOc2cccc(Cl)c2Cl)C1 (centres undefined)	CHOP inh 73.1
Cn1nccc1C(=O)OCC(=O)Nc1cccc(Cl)c1	none (no result: Hep lipid drop, ANO1 block, CHOP inh)
FC(F)(F)c1cc(-c2ccccc2)nc(NCc2cccs2)n1	CHOP inh 75
Cc1ccc(NC(=O)CCC(=O)N/N=C/c2ccccc2O)cc1	none (no result: CHOP inh)
CC1(C)CC(=O)C2=C(C1)OC1=C(C(=O)CC(C)(C)C1)C2c1ccc(O)c([N+](=O)[O-])c1	none
CC(C)C(NC(=O)/C=C/c1cccc([N+](=O)[O-])c1)C(C)C	none
CCN(CC)c1ccc(C(=O)NC(=S)Nc2cc(S(=O)(=O)N3CCOCC3)ccc2-n2cncn2)cc1	none
Cc1cc(NC(=O)C(C)SCC(=O)N(C)Cc2ccccc2F)no1 (centres undefined)	none (no result: Hep lipid drop, ANO1 block, CHOP inh)
COc1ccc2nc(SCCOC(=O)Nc3ccc(Cl)cc3)nc(C)c2c1	ANO1 block 25
Fc1ccc2nc(Nc3nc4c(F)cc(F)cc4s3)sc2c1	none (no result: XBP1 UPR activ, CHOP UPR activ)
Cn1c(-c2ccccc2)c(CCO)c2ccccc21	none
Cc1ccc(-c2cc(N)n3nc(-c4ccc(C)cc4)cc3n2)cc1	CHOP inh 74 (no result: Hep lipid drop)
Cc1ccc(S(=O)(=O)N2CCc3cc4c(cc3C2C)OCCCO4)cc1 (centres undefined)	none (no result: CHOP inh)
Cn1c(COc2ccccc2O)[n+](C)c2ccccc21	none (no result: CHOP inh)
NC(=O)N/N=C/c1ccccc1OCc1cccc2ccccc12	none (no result: CHOP inh)
Cc1noc(C)c1C(=O)OCC(=O)NC(=O)NC12CC3CC(CC(C3)C1)C2	CHOP inh 81 (no result: Hep lipid drop)
COC(=O)c1c(NC(=O)c2ccco2)sc2c1CCC2	CHOP inh 76 (no result: Hep lipid drop)
Cc1ccc(S(=O)(=O)CCC(=O)Nc2ccccc2C)cc1	none (no result: CHOP inh)
Cc1ccc(C)c(N2CCN(C(=O)c3ccc(CSc4nc5ccncc5[nH]4)cc3)CC2)c1	CHOP inh 72.0
CN1CCN(S(=O)(=O)c2ccc(NC(=O)COc3ccccc3Cl)cc2)CC1	none
COc1ccc(NC(=O)Nc2ccc3c(c2)CC(=O)N([C@H](C)CO)C[C@H](C)[C@H](CN(C)Cc2ccc(C(=O)O)cc2)O3)cc1	none (no result: Hep lipid drop, ANO1 block, CHOP inh)
O=C(CSc1nc(-c2ccc(F)cc2)cc(C(F)(F)F)n1)Nc1ccc2c(c1)OCO2	CHOP inh 73
CCCN(CCC)Cc1c(C(=O)OCC)nnn1-c1nonc1N	CHOP inh 86 (no result: Hep lipid drop)
COC(=O)c1c(NC(=O)c2c(-c3ccccc3Cl)noc2C)sc2c1CCC2	CHOP inh 81
NC(=O)N/N=C/c1ccc(-c2cccc(C(F)(F)F)c2)o1	none
O=C1c2ccccc2NC(c2cccc(O)c2)N1NS(=O)(=O)c1ccccc1 (centres undefined)	none
CNc1ccccc(C(=O)/C=C/c2ccccc2OC)c1=O	CHOP inh 88
